In ChEMBL document CHEMBL3580607, “Anti-parasitic Guanidine and Pyrimidine Alkaloids from the Marine Sponge Monanchora arbuscula” (J Nat Prod, 2015):
In brackets after ≈: the same amount, converted by molar mass. Activity calls are given as the source filed them. The calls are words filed in the database; no cut-off is given here.

What was measured:
Trypanosoma cruzi [1] = experiment: Antitrypanosomal activity against trypomastigote stage of Trypanosoma cruzi Y assessed as inhibition of cell viability after 24 hrs by MTT assay; format: functional, organism-based
Procedure, shortened: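 T. cruzi Y-strain trypomastigotes incubated with alkaloids for 24 h; viability by MTT. Benznidazole as standard drug control. IC50 from sigmoidal dose–response curves, mean and standard deviation of replicates from at least two independent assays, 95% CI.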

LLC-MK2 = experiment: Cytotoxicity against rhesus monkey LLC-MK2 cells assessed as inhibition of cell viability after 48 hrs by MTT assay; format: cell-based; conditions: Macaca mulatta, LLC-MK2, 48 h
Procedure, shortened: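 LLC-MK2 rhesus monkey kidney cells seeded at 4 × 10^4 per well, exposed to alkaloids at up to 200 μM for 48 h; viability by MTT. IC50 from sigmoidal dose–response fits with 95% CI, replicates from at least two independent assays.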

[2] = system: Trypanosoma brucei brucei; experiment: Antitrypanosomal activity against Trypanosoma brucei brucei GUTat 3.1 after 72 hrs by Alamar blue assay; format: functional, organism-based; conditions: GUTat 3.1, 72 h
Leishmania infantum [3] = experiment: Antileishmanial activity against intracellular amastigote stage of Leishmania infantum MHOM/BR/1972/LD infected in BALB/c mouse peritoneal macrophages assessed as reduction of parasite burden after 120 hrs by Giemsa staining assay; format: functional, organism-based
Procedure, shortened: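 Peritoneal macrophages from BALB/c mice (collected in RPMI-1640 with 10% FBS, 37 °C, 5% CO2) infected with L. infantum amastigotes from spleens of infected hamsters, at a 1:10 macrophage:amastigote ratio. Compound exposure for 120 h, then Giemsa staining; infected macrophages counted out of 500 cells. Miltefosine as standard drug control.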

Trypanosoma cruzi [4] = experiment: Potency index, ratio of benznidazole IC50 to compound IC50 for trypomastigote stage of Trypanosoma cruzi Y; format: functional
[5] = Selectivity index, ratio of IC50 for rhesus monkey LLC-MK2 cells to IC50 for trypomastigote stage of Trypanosoma cruzi Y; format: toxicity, cell-based; conditions: read-out: Ratio IC50
Procedure, shortened: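 The ratio divides the LLC-MK2 IC50 by the T. cruzi trypomastigote IC50. LLC-MK2 cells were seeded at 4 × 10^4/well, given compound up to 200 μM for 48 h, and read by MTT. Y-strain trypomastigotes were exposed for 24 h, with MTT read-out. IC50s come from sigmoidal dose–response fits (95% CI), using replicates from at least two independent assays.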

Leishmania infantum [6] = experiment: Leishmanicidal activity against promastigote stage of Leishmania infantum MHOM/BR/1972/LD assessed as reduction of mitochondrial membrane potential at 2 uM measured after 60 mins by MitoTracker Red CM-H2XROS dye-based fluorimetric microplate reader analysis relative to control; format: functional; set-up: scale not given: the % may be the effect or the level left
Procedure, shortened: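 L. infantum promastigotes at 2 × 10^6/well exposed to 2 μM compound for 60 min, then MitoTracker Red CM-H2XROS (500 nM) added; fluorescence at excitation 540 nm / emission 595 nm. Controls: DMSO, compound alone, untreated parasites, medium without cells.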

Leishmania infantum [7] = experiment: Leishmanicidal activity against promastigote stage of Leishmania infantum MHOM/BR/1972/LD assessed as increase in reactive oxygen species production at 2 uM measured after 60 mins by H2DCf-DA probe-based fluorimetric microplate reader analysis relative to control; format: functional
Procedure, shortened: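 Promastigotes (2 × 10^6/well) given 2 μM compound for 60 min, then H2DCf-DA (5 μM) for 15 min; fluorescence at 485/520 nm. Oligomycin (20 μM) as positive control; data normalized with oligomycin-treated parasites as 100% and untreated as 0%.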

Leishmania infantum [8] = experiment: Antileishmanial activity against promastigote stage of Leishmania infantum MHOM/BR/1972/LD assessed as reduction of cell viability after 48 hrs by MTT assay; format: functional, organism-based
Procedure, shortened: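 L. infantum promastigotes exposed to alkaloids dissolved in DMSO, diluted in M-199 medium, highest concentration 156 μM, with internal controls; viability read by MTT after 48 h incubation. IC50 from sigmoidal dose–response curves, mean and standard deviation of replicates from at least two independent assays, with 95% CI.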

Leishmania infantum [9] = experiment: Antileishmanial activity against promastigote stage of Leishmania infantum MHOM/BR/1972/LD assessed as increase in membrane permeability at 2 uM measured at 60 mins by SYTOX green staining-based fluorimetric microplate reader analysis
Leishmania donovani [10] = experiment: Antileishmanial activity against promastigote stage Leishmania donovani assessed as growth inhibition after 72 hrs by Alamar blue assay; format: functional, organism-based
Leishmania donovani [11] = experiment: Antileishmanial activity against Leishmania donovani; format: functional, organism-based
A549 = experiment: Cytotoxicity against human A549 cells; format: functional, cell-based
HeLa = experiment: Cytotoxicity against human HeLa cells; format: functional, cell-based
MCF7 = experiment: Cytotoxicity against human MCF7 cells; format: functional, cell-based
[12] = Cytotoxicity against human MCF10A cells; format: cell-based; conditions: mcf-10a

| Structure (SMILES) | IC50 (Trypanosoma cruzi [1]) | IC50 (LLC-MK2) | Activity (Leishmania infantum [3]) | Ratio IC50 (Trypanosoma cruzi [4]) | IC50 (Leishmania infantum [8]) | IC50 (Leishmania donovani [10]) | also measured |
| --- | --- | --- | --- | --- | --- | --- | --- |
| O=C(Cn1ccnc1[N+](=O)[O-])NCc1ccccc1 [BENZNIDAZOLE] | 441 µM | 477 µM |  |  |  |  |  |
| CC/C=C/CCC[C@@H]1C[C@@H]2CC[C@@H]3C[C@@H](CCCCCCC)NC(=[N+]32)N1.O=C([O-])C(F)(F)F |  |  |  |  |  |  | IC50 [2]: 0.24 mg/L |
| CCCCCCCC[C@@H]1C[C@@H]2CC[C@H]3[C@@H](C(=O)OC(C)CCCCCCC[C@@H]4C[C@@H]5CC[C@@H]6C[C@H](C)NC(=N4)N65)[C@@H](C)N=C(N1)N23 (stereo partly specified) [NORBATZELLADINE L] | 7 µM | 85 µM | inactive | 54 | 2 µM |  | selectivity ratio [5]: 12; Activity (Leishmania infantum [6]): 30%; Activity (Leishmania infantum [7]): 65%; Activity (Leishmania infantum [9]): 82% |
| CCCCCCCCC[C@@H]1C[C@@H]2CC[C@H]3[C@@H](C(=O)OC(C)CCCCCCC[C@@H]4C[C@@H]5CC[C@@H]6C[C@H](C)NC(=N4)N65)[C@@H](C)N=C(N1)N23 (stereo partly specified) [BATZELLADINE L] | 2 µM | 22 µM | inactive | 54 | 2 µM | 1.9 mg/L (≈ 2.91 µM) | selectivity ratio [5]: 7; Activity (Leishmania infantum [6]): 35%; Activity (Leishmania infantum [9]): 43% |
| CCCC[C@H]1c2nc(=N)[nH]c3c2[C@H](CC3)C[C@@H]1C |  |  |  |  |  |  | IC50 (Leishmania donovani [11]): 17 mg/L (≈ 69.3 µM) |
| CCCCCCC[C@H]1C[C@H]2CCC3=C(C(=O)OCCCCNC(=N)N)C(CCCCC)N=C(N1)N32 (stereo partly specified) |  |  |  |  |  | 5.5 mg/L (≈ 11.3 µM) |  |
| CCCCCCCCC[C@@H]1C[C@@H]2CC[C@H]3[C@@H](C(=O)OCCCCNC(=N)N)[C@@H](C)N=C(N1)N23 | 64 µM | 130 µM | inactive |  | 2 µM |  |  |
| CCCCCCCCCCCCCCCCOP(=O)([O-])OCC[N+](C)(C)C [MILTEFOSINE] |  | 122 µM |  |  | 16 µM |  |  |
| CCCCCCC[C@@H]1C[C@@H]2CCC3=C(C(=O)OCCCCCCC[C@@H]4C[C@@H]5CC[C@@H]6C[C@H](C)NC(=N4)N65)C(C)N=C(N1)N32 (stereo partly specified) |  |  |  |  |  | 8.5 mg/L (≈ 14.3 µM) |  |
| CCCCCCC[C@@H]1C[C@@H]2CC[C@H]3[C@@H](C(=O)O[C@H](C)CCCCCCC[C@@H]4C[C@@H]5CC[C@@H]6C[C@H](C)N=C(N4)N65)[C@@H](C)N=C(N1)N23 | 5 µM | 10 µM | inactive | 54 | 4 µM |  |  |
| CCCCCCCCCc1cc2n(c(=N)n1)CCC2 | 8 µM | 26 µM | inactive | 54 | 2 µM |  | Activity (A549): inactive; Activity (HeLa): inactive; Activity (MCF7): inactive; Activity [12]: Non-toxic |
| CCC1C=CCC[C@@]2(C[C@@H]3CC[C@@H]4[C@H](C(=O)OCCCCCCCCCCCCCCCC(=O)N(CCCN)C[C@@H](O)CCN)[C@]5(CCC[C@@H](C)O5)NC(=N2)N34)O1 (stereo partly specified) |  |  |  |  |  | 6.8 mg/L (≈ 8.49 µM) |  |
| CCCCC[C@@H]1C[C@H]2CC[C@H]3C[C@@H](CCCCC)NC(=[N+]23)N1.O=C([O-])C(F)(F)F |  |  |  |  |  |  | IC50 [2]: 0.24 mg/L |
